Assay results as given in ChEMBL document CHEMBL3763121, “Synthesis, biological evaluation and structural analysis of novel peripherally active morphiceptin analogs” (Bioorg Med Chem, 2016).
Active and inactive are the calls of the source. No cut-off for these calls is given here. Where a SMILES comes first, the peptide text is derived from it.

Legend:
Mu-type opioid receptor [1] = target: T1, Mu-type opioid receptor (Homo sapiens, UniProt P35372); assay: Agonist activity at human recombinant MOR expressed in CHO cells by calcium mobilization assay; assay type: functional, cell-based
[2] = target: Delta-type opioid receptor (Homo sapiens) (UniProt P41143); assay: Agonist activity at human recombinant DOR expressed in CHO cells at 1 uM by calcium mobilization assay; assay type: functional, cell-based
[3] = target: T2, Kappa-type opioid receptor (Homo sapiens, UniProt P41145); assay: Agonist activity at human recombinant KOR expressed in CHO cells at 1 uM by calcium mobilization assay; assay type: functional, cell-based
Mu-type opioid receptor [4] = target: Mu-type opioid receptor (Rattus norvegicus, UniProt P33535); assay: Displacement of [3H]DAMGO from MOR in Wistar rat brain homogenate by scintillation counting analysis; assay type: tissue-based
How it was run: (§1)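 Competitive radioligand displacement in brain homogenates from adult male Wistar rats: [3H]DAMGO for MOR, [3H][Ile5,6]deltorphin-2 for DOR. IC50 read from logarithmic dose–displacement curves and converted to Ki. Three independent experiments, each in duplicate.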

[5] = target: Delta-type opioid receptor (Rattus norvegicus, UniProt P33533); assay: Displacement of [3H][Ile5,6]deltorphin-2 from DOR in Wistar rat brain homogenate by scintillation counting analysis; assay type: tissue-based; how it was run: as §1
[6] = target: Kappa-type opioid receptor (Cavia porcellus, UniProt P41144); assay: Displacement of [3H]nor-BNI from KOR in Dunkin Hartley guinea pig brain homogenate by scintillation counting analysis; assay type: tissue-based
How it was run: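 KOR affinity measured by competitive displacement of [3H]nor-BNI in guinea pig brain membranes. IC50 taken from logarithmic dose–displacement curves and converted to Ki. Three independent experiments run in duplicate.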

[7] = target: T2, Kappa-type opioid receptor; assay: Agonist activity at human recombinant KOR expressed in CHO cells by calcium mobilization assay; assay type: functional, cell-based
How it was run: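 CHO cells stably co-expressing human recombinant KOR and the C-terminally modified chimeric G protein Gαqi5. Calcium mobilization read-out. Concentration–response curves fitted with a sigmoidal equation that includes baseline, Emax and Hill coefficient. Potency reported as pEC50, the negative log molar concentration giving 50% of the maximal effect. Efficacy reported as intrinsic activity, the ligand Emax relative to the standard agonist Emax.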

[8] = target: T2, Kappa-type opioid receptor; assay: Intrinsic activity at human recombinant KOR expressed in CHO cells at 1 uM by calcium mobilization assay relative to dynorphin A; assay type: functional, cell-based
[9] = Retention time of compound by RP-HPLC analysis; assay type: physicochemical
How it was run: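 Solvent A was 0.1% TFA in water and B was 80% acetonitrile with 0.1% TFA. Linear gradient of 0–100% B over 50 min at 1 ml/min.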

Mu-type opioid receptor [10] = target: T1, Mu-type opioid receptor; assay: Agonist activity at human recombinant MOR expressed in CHO cells at 1 uM by calcium mobilization assay; assay type: functional, cell-based

Sequence of Delta-type opioid receptor (P33533 whole entry): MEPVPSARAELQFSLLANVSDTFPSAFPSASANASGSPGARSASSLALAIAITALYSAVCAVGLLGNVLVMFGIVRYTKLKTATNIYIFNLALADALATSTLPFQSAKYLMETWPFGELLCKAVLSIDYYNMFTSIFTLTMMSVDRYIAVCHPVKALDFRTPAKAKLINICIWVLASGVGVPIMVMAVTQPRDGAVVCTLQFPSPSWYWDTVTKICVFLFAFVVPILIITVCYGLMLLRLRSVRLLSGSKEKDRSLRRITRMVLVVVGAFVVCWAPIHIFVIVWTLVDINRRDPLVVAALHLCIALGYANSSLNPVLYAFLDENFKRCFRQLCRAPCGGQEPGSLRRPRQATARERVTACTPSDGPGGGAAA
T1 sequence (P35372 whole entry): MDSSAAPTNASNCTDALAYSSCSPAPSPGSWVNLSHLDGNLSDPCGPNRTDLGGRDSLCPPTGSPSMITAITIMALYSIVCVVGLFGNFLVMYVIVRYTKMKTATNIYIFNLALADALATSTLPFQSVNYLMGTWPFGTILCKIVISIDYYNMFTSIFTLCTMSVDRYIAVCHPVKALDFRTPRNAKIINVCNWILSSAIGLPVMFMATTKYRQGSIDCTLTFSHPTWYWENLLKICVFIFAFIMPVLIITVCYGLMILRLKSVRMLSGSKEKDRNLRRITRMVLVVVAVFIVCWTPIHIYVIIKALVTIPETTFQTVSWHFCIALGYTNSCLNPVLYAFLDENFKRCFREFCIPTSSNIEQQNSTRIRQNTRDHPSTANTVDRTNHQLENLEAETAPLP
Sequence of Delta-type opioid receptor (Homo sapiens) (P41143 whole entry): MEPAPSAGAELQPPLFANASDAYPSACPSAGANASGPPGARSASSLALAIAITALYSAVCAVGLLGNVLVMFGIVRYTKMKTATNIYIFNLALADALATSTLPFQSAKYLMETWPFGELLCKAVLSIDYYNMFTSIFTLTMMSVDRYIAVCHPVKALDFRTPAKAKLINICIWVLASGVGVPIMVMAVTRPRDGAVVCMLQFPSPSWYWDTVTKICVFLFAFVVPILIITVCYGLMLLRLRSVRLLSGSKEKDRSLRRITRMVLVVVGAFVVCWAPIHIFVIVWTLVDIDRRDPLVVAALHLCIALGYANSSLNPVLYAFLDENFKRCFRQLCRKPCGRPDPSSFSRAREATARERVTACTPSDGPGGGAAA
Sequence of Mu-type opioid receptor (Rattus norvegicus, UniProt P33535) (P33535 whole entry): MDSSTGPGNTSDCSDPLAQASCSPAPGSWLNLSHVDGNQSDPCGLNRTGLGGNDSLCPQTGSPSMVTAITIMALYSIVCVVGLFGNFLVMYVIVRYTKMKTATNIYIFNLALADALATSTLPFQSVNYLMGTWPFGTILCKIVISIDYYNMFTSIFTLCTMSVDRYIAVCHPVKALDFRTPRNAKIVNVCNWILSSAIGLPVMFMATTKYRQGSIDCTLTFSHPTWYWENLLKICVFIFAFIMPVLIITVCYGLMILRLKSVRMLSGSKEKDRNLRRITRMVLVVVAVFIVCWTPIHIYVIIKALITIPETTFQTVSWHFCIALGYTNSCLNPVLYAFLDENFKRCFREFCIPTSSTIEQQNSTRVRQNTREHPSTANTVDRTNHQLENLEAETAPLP
T2 sequence (P41145 whole entry): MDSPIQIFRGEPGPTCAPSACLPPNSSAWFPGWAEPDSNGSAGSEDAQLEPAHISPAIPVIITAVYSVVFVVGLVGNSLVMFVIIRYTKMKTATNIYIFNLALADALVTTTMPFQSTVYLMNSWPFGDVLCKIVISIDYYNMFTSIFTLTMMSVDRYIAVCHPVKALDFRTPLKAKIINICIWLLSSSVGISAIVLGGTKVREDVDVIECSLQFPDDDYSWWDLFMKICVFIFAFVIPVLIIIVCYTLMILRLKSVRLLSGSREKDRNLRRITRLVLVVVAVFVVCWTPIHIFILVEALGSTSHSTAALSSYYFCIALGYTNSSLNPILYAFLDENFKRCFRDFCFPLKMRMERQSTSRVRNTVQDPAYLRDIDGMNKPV
Sequence of Kappa-type opioid receptor (Cavia porcellus, UniProt P41144) (P41144 whole entry): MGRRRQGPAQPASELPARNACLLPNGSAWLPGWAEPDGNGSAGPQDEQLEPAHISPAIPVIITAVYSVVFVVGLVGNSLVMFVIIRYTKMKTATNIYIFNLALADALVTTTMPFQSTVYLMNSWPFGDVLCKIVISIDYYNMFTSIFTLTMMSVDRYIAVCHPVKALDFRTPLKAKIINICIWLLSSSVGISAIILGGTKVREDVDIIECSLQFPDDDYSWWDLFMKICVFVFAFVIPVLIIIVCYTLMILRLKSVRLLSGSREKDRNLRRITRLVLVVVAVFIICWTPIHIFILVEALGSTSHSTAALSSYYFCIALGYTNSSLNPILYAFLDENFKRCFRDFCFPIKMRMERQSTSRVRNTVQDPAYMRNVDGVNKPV

Compound	EC50 (Mu-type opioid receptor [1])	Activity [2]	Activity [3]	Ki (Mu-type opioid receptor [4])	Ki [5]	Ki [6]	EC50 [7]	Intrinsic activity [8]	Retention_time [9]	Activity (Mu-type opioid receptor [10])
NC(=O)[C@@H]1CCCN1C(=O)[C@H](Cc1ccccc1)NC(=O)[C@@H]1CCCN1C(=O)[C@@H](N)Cc1ccc(O)cc1 [MORPHICEPTIN] (H-YPFP-NH2)	741 nM	inactive	inactive	36.4 nM	> 1000 nM	> 1000 nM	–	–	–	–
NC(=O)[C@H]1CC(F)(F)CN1C(=O)[C@H](Cc1ccccc1)NC(=O)[C@@H]1CC(F)(F)CN1C(=O)[C@@H](N)Cc1ccc(O)cc1	4.68 nM	inactive	–	0.37 nM	> 1000 nM	386 nM	813 nM	0.84	14.99 min	–
NC(=O)[C@@H]1CC(F)(F)CN1C(=O)[C@H](Cc1ccccc1)NC(=O)[C@@H]1CC(F)(F)CN1C(=O)[C@@H](N)Cc1ccc(O)cc1	398 nM	inactive	inactive	106 nM	> 1000 nM	> 1000 nM	–	–	14.56 min	–
C[C@H](NC(=O)[C@@H](N)Cc1ccc(O)cc1)C(=O)N[C@@H](Cc1ccccc1)C(=O)NCC(=O)N[C@@H](Cc1ccc(O)cc1)C(=O)N1CCC[C@H]1C(=O)N[C@@H](CO)C(N)=O	–	–	inactive	–	–	–	–	–	–	–
CC1(C)SSC(C)(C)[C@@H](NC(=O)[C@@H](N)Cc2ccc(O)cc2)C(=O)NCC(=O)N[C@@H](Cc2ccccc2)C(=O)N[C@H]1C(=O)O	–	–	inactive	–	–	–	–	–	–	–
NC(=O)[C@H]1CC(F)(F)CN1C(=O)[C@H](Cc1ccccc1)NC(=O)[C@@H]1CCCN1C(=O)[C@@H](N)Cc1ccc(O)cc1	20.4 nM	inactive	–	13.3 nM	> 1000 nM	> 1000 nM	–	–	14.22 min	–
NC(=O)[C@@H]1CCCN1C(=O)[C@H](Cc1ccccc1)NC(=O)[C@H]1CC(F)(F)CN1C(=O)[C@@H](N)Cc1ccc(O)cc1	–	inactive	inactive	> 1000 nM	> 1000 nM	> 1000 nM	–	–	14.1 min	inactive
